This note sets out measurements from ChEMBL document CHEMBL6134777, “Modulating polybasic character of galactose-based glycosylated antitumor ether lipids for enhanced cytotoxic response” (2025).

SMILES strings stand for the structures. Active and inactive are the calls of the source. The calls are words filed in the database; no cut-off is given here.

Assay [1] is described as follows: Potency index, ratio of monobasic GAEL IC50 to test compound IC50 for cytotoxicity against human DU-145 cells assessed as cell death measured after 48 hrs. The class given is functional.
In assay [2] the test system is BT-474. Description: Cytotoxicity against human BT-474 cells assessed as cell death measured after 48 hrs. The class given is functional. The procedure, abridged:
(§1)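 BT-474 cells in DMEM/F12 with 10% FBS plus penicillin/streptomycin, 37°C, 5% CO2. Seeded at 10,500 cells/well and left 24 h, then exposed to rising drug concentrations (stock 30 mM) for 48 h. Read-out: PrestoBlue (10% v/v), 40-45 min, fluorescence ex 560/em 590 nm. Values are blank-subtracted and expressed relative to vehicle-treated cells. Two independent experiments, five wells per concentration.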

Assay [3] in a line: Potency index, ratio of monobasic GAEL IC50 to test compound IC50 for cytotoxicity against human JIMT-1 cells assessed as cell death measured after 48 hrs. It counts as functional.
Assay [4] in a line: Potency index, ratio of monobasic GAEL IC50 to test compound IC50 for cytotoxicity against human MIAPaCa-2 cells assessed as cell death measured after 48 hrs. The class given is functional, MIA PaCa-2.
Assay [5] deals with MIA PaCa-2. Kind of assay: Cytotoxicity against human MIA PaCa-2 cells assessed as cell death measured after 48 hrs. It counts as functional. The procedure, abridged: (§2)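 MIAPaCa-2 in DMEM with 10% FBS, 2.5% horse serum and penicillin/streptomycin, seeded at 7500 cells/well. After 24 h, treated 48 h with increasing drug concentrations from a 30 mM stock. PrestoBlue 10% v/v, 40-45 min, fluorescence 560/590 nm, blank-subtracted, relative to vehicle-treated cells. Two independent experiments, five wells per concentration.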

In assay [6] the test system is JIMT-1. Kind of assay: Cytotoxicity against human JIMT-1 cells assessed as cell death measured after 48 hrs. The class given is functional. The procedure, abridged: (§3)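 DU-145 (5000 cells/well) or JIMT-1 (8000 cells/well) in DMEM with 10% FBS and penicillin/streptomycin. Plated cells rested 24 h, then received increasing drug concentrations (30 mM stock) for 48 h. Viability by PrestoBlue 10% v/v for 40-45 min, fluorescence ex 560/em 590 nm, blank-subtracted, relative to vehicle. Two independent experiments, five wells per concentration.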

Assay [7] relates to DU-145. Description: Cytotoxicity against human DU-145 cells assessed as cell death measured after 48 hrs. It counts as functional. In outline:
as §3

Assay [8] concerns DU-145. Kind of assay: Cytotoxicity against human DU-145 cells assessed as cell death at 4 to 8 uM measured after 48 hrs in presence of MX1013 pan-caspase inhibitor. Particulars: dose 4-8 µM.
Assay [9] in a line: Cytotoxicity against human COV362 cells assessed as cell viability measured after 48 hrs by using PrestoBlue cell viability assay. It counts as functional. The procedure, abridged:
(§4)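 DMEM with 10% FBS plus penicillin/streptomycin, 37°C, 5% CO2. Seeding per well: BxPC3 7500, COV362 7500, HEYC2 8000, HepG2 8000, MDA-MB-231 8000. After 24 h, drug added at increasing concentrations (30 mM stock) for 48 h. PrestoBlue 10% v/v for 40-45 min; fluorescence 560/590 nm, blank-subtracted, relative to vehicle. Two experiments, five wells each; CC50 by nonlinear regression.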

The subject of assay [10] is HepG2. Description: Cytotoxicity against human HepG2 cells assessed as elimination of cells at 6 uM measured after 48 hrs by using PrestoBlue cell viability assay. It counts as functional. In outline:
as §4

Assay [11] can be described thus: Cytotoxicity against human HEY C2 cells assessed as cell viability measured after 48 hrs by using PrestoBlue cell viability assay. The class given is functional. In outline:
as §4

Assay [12] has as its system OVCAR-3. Description: Cytotoxicity against human OVCAR-3 cells assessed as elimination of cells at 6 uM measured after 48 hrs by using PrestoBlue cell viability assay. The class given is functional. The procedure, abridged: (§5)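 OVCAR-3 in RPMI with 10% FBS, 0.01 mg/mL insulin and penicillin/streptomycin, seeded at 7500 cells/well. After 24 h, exposed 48 h to increasing drug concentrations (30 mM stock). PrestoBlue 10% v/v, 40-45 min, fluorescence ex 560/em 590 nm, blank-subtracted, relative to vehicle. Two experiments, five wells per concentration.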

Assay [13] concerns OVCAR-3. Kind of assay: Cytotoxicity against human OVCAR-3 cells assessed as cell viability measured after 48 hrs by using PrestoBlue cell viability assay. The class given is functional. In outline: as §5
Assay [14] relates to JIMT-1. Kind of assay: Cytotoxicity against human JIMT-1 cells assessed as cell death at 6 to 10 uM measured after 48 hrs. The class given is functional, cell-based. The following applies: dose 6-10 µM. The procedure, abridged:
as §3

For the next assay, the system named is MDA-MB-231. Kind of assay: Cytotoxicity against human MDA-MB-231 cells assessed as cell viability measured after 48 hrs by using PrestoBlue cell viability assay. The class given is functional. The procedure, abridged: as §4
The subject of assay [15] is MIA PaCa-2. Kind of assay: Cytotoxicity against human MIAPaCa-2 cells assessed as cell death at 6 to 10 uM measured after 48 hrs. It counts as functional, cell-based. The following applies: dose 6-10 µM. In outline: as §2
Assay [16] has as its system BT-474. Description: Cytotoxicity against human BT-474 cells assessed as cell death at 6 to 10 uM measured after 48 hrs. The class given is functional, cell-based. The following applies: dose 6-10 µM. In outline: as §1
The next assay has as its system BXPC-3. Description: Cytotoxicity against human BXPC-3 cells assessed as cell viability measured after 48 hrs by using PrestoBlue cell viability assay. The class given is functional. In outline:
as §4

Assay [17] is described as follows: Cytotoxicity against human COV362 cells assessed as cell death at 8 uM measured after 48 hrs by using PrestoBlue cell viability assay. It counts as functional. In outline:
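COV362 cells in DMEM with 10% FBS and penicillin/streptomycin at 37 °C and 5% CO₂, seeded at 7500 per well. After 24 h, exposed 48 h to increasing drug concentrations diluted from a 30 mM stock. PrestoBlue (10% v/v) added for 40-45 min, fluorescence read at ex 560/em 590 nm. Cell-free blanks subtracted, viability relative to vehicle. Two independent experiments, five wells per concentration.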

Assay [18] relates to DU-145. Description: Cytotoxicity against human DU-145 cells assessed as cell death at 6 to 10 uM measured after 48 hrs. It counts as functional, cell-based. Particulars: dose 6-10 µM. The procedure, abridged:
as §3

Assay [19] concerns HepG2. Kind of assay: Cytotoxicity against human HepG2 cells assessed as cell viability measured after 48 hrs by using PrestoBlue cell viability assay. It counts as functional. The procedure, abridged:
as §4

Assay [20] concerns BT-474. Kind of assay: Cytotoxicity against human BT-474 cells assessed as cell death up to 10 uM measured after 48 hrs. The class given is functional, cell-based. In outline: as §1
Assay [21] relates to JIMT-1. Kind of assay: Cytotoxicity against human JIMT-1 cells assessed as cell death up to 10 uM measured after 48 hrs. The class given is functional, cell-based. In outline:
as §3

Assay [22] deals with DU-145. Description: Cytotoxicity against human DU-145 cells assessed as cell death up to 10 uM measured after 48 hrs. It counts as functional, cell-based. In outline: as §3
Assay [23] has as its system MIA PaCa-2. Kind of assay: Cytotoxicity against human MIAPaCa-2 cells assessed as cell death up to 10 uM measured after 48 hrs. The class given is functional, cell-based. The procedure, abridged:
as §2

With `CCCCCCCCCCCCCCCCOC[C@H](CO[C@@H]1O[C@H](CN)[C@H](O)[C@H](O)[C@H]1N)OC`, the “Ratio IC50” value in [1], in assay [3] and in assay [4] was 1.5 in each case. The CC50 with BT-474 [2] is 6.4 µM; in the assay with MIA PaCa-2 [5], 7.5 µM; in the assay with JIMT-1 [6] it was 5.7 µM; with DU-145 [7] it was 6.6 µM.

As to `CCCCCCCCCCCCCCCCOC[C@H](CO[C@H]1O[C@H](CO)[C@H](O)[C@H](O)[C@H]1N)OC`, the CC50 is above 20 µM with BT-474 [2], 10 µM with MIA PaCa-2 [5], 9.9 µM in the assay on JIMT-1 [6] and 10.9 µM with DU-145 [7].

With `CCCCCCCCCCCCCCCCOC[C@H](CO[C@@H]1O[C@H](CN)[C@H](N)[C@H](O)[C@H]1N)OC`, the outcome in the assay on DU-145 [8], with JIMT-1 [14], in the assay with MIA PaCa-2 [15], in the assay on BT-474 [16] and in the assay on DU-145 [18] was Active. Moreover, the CC50 in [9] amounted to 3.1 µM; in assay [11], 5.5 µM; in the assay with OVCAR-3 [13], 2.6 µM; in the assay with BT-474 [2], 5.6 µM; in the assay on MDA-MB-231, 6.5 µM; with MIA PaCa-2 [5], 4.5 µM. Also, the CC50 with BXPC-3 came to 2.6 µM; with JIMT-1 [6] it was 3.8 µM; in the assay on DU-145 [7], 3.3 µM; in the assay on HepG2 [19] it was 3.6 µM. Also, the Activity (in the assay with HepG2 [10]; in the assay with OVCAR-3 [12]; in assay [17]) was 100% in each case. The “Ratio IC50” value in assay [1], in assay [3] and in assay [4] was 2 in each case.

Regarding `CCCCCCCCCCCCCCCCOC[C@H](CO[C@H]1O[C@H](CN)[C@H](O)[C@H](O)[C@H]1N)OC`, the “Ratio IC50” value in assay [1], in assay [3] and in assay [4] was 1.5 each time. Moreover, the CC50 in the assay with BT-474 [2] was 6.9 µM; in the assay on MIA PaCa-2 [5], 6.6 µM; in the assay with JIMT-1 [6], 4.9 µM; in the assay on DU-145 [7] it was 5.5 µM.

For `COc1cccc2c1C(=O)c1c(O)c3c(c(O)c1C2=O)C[C@@](O)(C(=O)CO)C[C@@H]3O[C@H]1C[C@H](N)[C@H](O)[C@H](C)O1`, the result with BT-474 [20], in the assay with JIMT-1 [21], with DU-145 [22] and with MIA PaCa-2 [23] was inactive.

With `CCCCCCCCCCCCCCCCOC[C@H](CN)O[C@H]1O[C@H](CO)[C@H](N)[C@H](O)[C@H]1N`, the CC50 was 7.4 µM with BT-474 [2], 8.1 µM in the assay with MIA PaCa-2 [5], 6.3 µM in the assay on JIMT-1 [6] and 8.2 µM in the assay on DU-145 [7].

Take `CCCCCCCCCCCCCCCCOC[C@H](CO[C@H]1O[C@H](CO)[C@H](N)[C@H](O)[C@H]1N)OC`: the CC50 is above 10 µM with BT-474 [2], 6.5 µM in the assay on MIA PaCa-2 [5], 5 µM in the assay with JIMT-1 [6] and 6.3 µM in the assay with DU-145 [7].

Take `CCCCCCCCCCCCCCCCOC[C@H](CO[C@@H]1O[C@H](CO)[C@H](N)[C@H](O)[C@H]1N)OC`: the 50% cytotoxic concentration (CC50) is above 10 µM in the assay on BT-474 [2], 7.8 µM with MIA PaCa-2 [5], 5.8 µM in the assay with JIMT-1 [6] and 6.6 µM with DU-145 [7].

As for `CCCCCCCCCCCCCCCCOC[C@H](CO[C@H]1O[C@H](CN)[C@H](N)[C@H](O)[C@H]1N)OC`, the CC50 amounted to 8 µM with BT-474 [2], 5.3 µM in the assay on MIA PaCa-2 [5], 5.4 µM in the assay with JIMT-1 [6] and 6.7 µM with DU-145 [7].

Consider `CCCCCCCCCCCCCCCCOC[C@H](CN)O[C@@H]1O[C@H](CO)[C@H](N)[C@H](O)[C@H]1N`, for which the CC50 is above 10 µM with BT-474 [2], 7.4 µM in the assay on MIA PaCa-2 [5], 8.9 µM with JIMT-1 [6] and above 10 µM in the assay with DU-145 [7].

For orientation: CC50 means the concentration that lowers cell viability or growth by half.
